Reference: ChEMBL document CHEMBL3526129, “Species differences in tissue distribution and enzyme activities of arylacetamide deacetylase in human, rat, and mouse” (Drug Metab Dispos, 2012)

How the values were obtained:
[1] = Intrinsic clearance in human Liver microsome at 0.025 to 0.75 mM; type: ADME; conditions: liver microsomes, read-out: CLH
In short: (§1)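 Flutamide hydrolysis to FLU-1 in 100 mM potassium phosphate (pH 7.4) with 0.4 mg/ml microsomal protein. Flutamide was 0.025–0.75 mM, or 0.005–0.75 mM for human jejunum. Rodent microsomes were pooled from 3 male SD rats or 5 male C57BL/6J mice. CLint is Vmax/Km, or the initial slope when Km was high; for Hill fits, CLmax. Triplicate determinations.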

[2] = Intrinsic clearance in mouse Liver microsome at 0.025 to 0.75 mM; type: ADME; conditions: liver microsomes, read-out: CLH; in short: as §1
[3] = Intrinsic clearance in mouse kidney microsome at 0.025 to 0.75 mM; type: ADME; conditions: kidney microsomes; in short: as §1
[4] = molecular target: T1, Arylacetamide deacetylase (Homo sapiens, UniProt P22760); assay: Activity of AADAC in human kidney microsome; type: ADME; conditions: microsomes
T1 sequence (P22760 whole entry): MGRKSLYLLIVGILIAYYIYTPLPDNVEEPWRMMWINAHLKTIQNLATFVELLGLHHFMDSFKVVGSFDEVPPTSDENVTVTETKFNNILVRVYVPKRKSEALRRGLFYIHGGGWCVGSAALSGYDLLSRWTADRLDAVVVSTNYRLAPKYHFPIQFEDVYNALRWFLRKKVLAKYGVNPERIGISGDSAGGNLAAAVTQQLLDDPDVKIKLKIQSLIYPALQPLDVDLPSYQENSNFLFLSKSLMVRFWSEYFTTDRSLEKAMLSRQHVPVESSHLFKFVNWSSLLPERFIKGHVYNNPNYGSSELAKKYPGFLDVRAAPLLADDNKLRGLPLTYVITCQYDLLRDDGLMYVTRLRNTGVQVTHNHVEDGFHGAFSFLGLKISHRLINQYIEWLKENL
In short: (§2)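 Hydrolase activity of tissue microsomes in 0.2 ml mixtures of 100 mM potassium phosphate (pH 7.4). Microsomal protein: 0.4 mg/ml for flutamide (0.025–0.75 mM) and phenacetin (0.05–4 mM); 0.5 mg/ml for rifampicin (0.005–1 mM). Products measured were FLU-1, p-phenetidine and 25-deacetylrifampicin, within linear ranges. Three independent experiments.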

[5] = Intrinsic clearance in rat lung microsome at 0.025 to 0.75 mM; type: ADME; conditions: lung microsomes; in short: as §1
[6] = molecular target: T2, Arylacetamide deacetylase (Mus musculus, UniProt Q99PG0); assay: Activity of AADAC in mouse lung microsome; type: ADME; conditions: microsomes; in short: as §2
T2 sequence (Q99PG0 whole entry): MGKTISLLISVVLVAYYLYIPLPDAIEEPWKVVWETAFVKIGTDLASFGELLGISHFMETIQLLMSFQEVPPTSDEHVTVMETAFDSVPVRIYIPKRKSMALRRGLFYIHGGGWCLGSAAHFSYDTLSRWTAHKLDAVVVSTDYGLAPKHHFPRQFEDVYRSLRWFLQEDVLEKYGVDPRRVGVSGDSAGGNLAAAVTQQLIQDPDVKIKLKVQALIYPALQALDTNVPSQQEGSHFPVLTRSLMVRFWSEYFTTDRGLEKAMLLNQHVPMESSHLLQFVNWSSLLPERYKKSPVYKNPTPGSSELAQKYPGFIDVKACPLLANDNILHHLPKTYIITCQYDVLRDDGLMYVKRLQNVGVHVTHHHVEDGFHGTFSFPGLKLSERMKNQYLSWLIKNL

[7] = Intrinsic clearance in rat kidney microsome at 0.025 to 0.75 mM; type: ADME; conditions: kidney microsomes; in short: as §1
[8] = molecular target: T1, Arylacetamide deacetylase; assay: Activity of AADAC in human liver microsome; type: ADME; conditions: microsomes; in short: as §2
[9] = Intrinsic clearance in rat Liver microsome at 0.025 to 0.75 mM; type: ADME; conditions: liver microsomes, read-out: CLH; in short: as §1
[10] = Intrinsic clearance in mouse jejunum microsome at 0.005 to 0.75 mM; type: ADME; conditions: jejunum microsomes
[11] = molecular target: T1, Arylacetamide deacetylase; assay: Activity of AADAC in human jejunum microsome; type: ADME; conditions: microsomes; in short: as §2
[12] = Intrinsic clearance in human jejunum microsome at 0.005 to 0.75 mM; type: ADME; conditions: jejunum microsomes; in short: as §1
[13] = Intrinsic clearance in human kidney microsome at 0.025 to 0.75 mM; type: ADME; conditions: kidney microsomes; in short: as §1
[14] = molecular target: T1, Arylacetamide deacetylase; assay: Inhibition of AADAC in human jejunum microsome
In short: (§3)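 Flutamide hydrolysis to FLU-1 by pooled human jejunum (n = 10) or single-donor human renal microsomes at 0.4 mg/ml in 100 mM potassium phosphate (pH 7.4). Flutamide was 0.005–0.75 mM (jejunum) or 0.025–0.75 mM (kidney). Kinetics were fitted to the substrate inhibition equation, combined with Michaelis-Menten for jejunum. Triplicate determinations.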

[15] = molecular target: T1, Arylacetamide deacetylase; assay: Inhibition of AADAC in human kidney microsome; in short: as §3
[16] = Intrinsic clearance in rat jejunum microsome at 0.005 to 0.75 mM; type: ADME; conditions: jejunum microsomes
[17] = Intrinsic clearance in rat lung microsome at 0.05 to 4 mM; type: ADME; conditions: lung microsomes
[18] = Intrinsic clearance in mouse kidney microsome at 0.05 to 4 mM; type: ADME; conditions: kidney microsomes
In short: (§4)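 Phenacetin hydrolysis by tissue microsomes: 0.05–4 mM phenacetin with 0.4 mg/ml microsomal protein in 100 mM potassium phosphate (pH 7.4). p-Phenetidine formation was read within its linear time range. CLint was Vmax/Km, or the initial slope of velocity vs substrate when Km was high. Triplicate determinations. Human liver pooled (n=50), jejunum pooled (n=10), kidney and lung single donors.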

[19] = molecular target: T1, Arylacetamide deacetylase; assay: Ratio Vmax to Km in human recombinant AADAC; type: ADME
[20] = molecular target: T2, Arylacetamide deacetylase; assay: Ratio Vmax to Km in mouse recombinant AADAC; type: ADME
[21] = Intrinsic clearance in rat jejunum microsome at 0.05 to 4 mM; type: ADME; conditions: jejunum microsomes
[22] = Intrinsic clearance in rat Liver microsome at 0.05 to 4 mM; type: ADME; conditions: liver microsomes, read-out: CLH; in short: as §4
[23] = molecular target: T3, Arylacetamide deacetylase (Rattus norvegicus, UniProt Q9QZH8); assay: Ratio Vmax to Km in rat recombinant AADAC; type: ADME
T3 sequence (Q9QZH8 whole entry): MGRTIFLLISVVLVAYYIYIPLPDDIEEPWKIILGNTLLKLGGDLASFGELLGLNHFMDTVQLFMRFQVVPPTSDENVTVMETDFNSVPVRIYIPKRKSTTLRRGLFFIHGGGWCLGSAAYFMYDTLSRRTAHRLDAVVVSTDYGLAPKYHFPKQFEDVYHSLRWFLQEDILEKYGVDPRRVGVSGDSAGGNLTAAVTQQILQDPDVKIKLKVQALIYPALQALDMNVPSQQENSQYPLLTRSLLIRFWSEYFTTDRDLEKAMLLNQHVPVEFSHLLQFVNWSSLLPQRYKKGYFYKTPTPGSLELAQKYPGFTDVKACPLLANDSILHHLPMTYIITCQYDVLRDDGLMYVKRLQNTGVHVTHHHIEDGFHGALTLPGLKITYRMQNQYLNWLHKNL

[24] = Intrinsic clearance in mouse jejunum microsome at 0.05 to 4 mM; type: ADME; conditions: jejunum microsomes
[25] = Intrinsic clearance in rat kidney microsome at 0.05 to 4 mM; type: ADME; conditions: kidney microsomes; in short: as §4
[26] = test system: Liver microsome; assay: Intrinsic clearance in human Liver microsome at 0.05 to 4 mM; type: ADME; conditions: microsomes, 4000 µM; in short: as §4
[27] = Intrinsic clearance in human kidney microsome at 0.05 to 4 mM; type: ADME; conditions: microsomes, 4000 µM; in short: as §4
[28] = Intrinsic clearance in human jejunum microsome at 0.05 to 4 mM; type: ADME; conditions: jejunum microsomes; in short: as §4
[29] = Intrinsic clearance in mouse Liver microsome at 0.05 to 4 mM; type: ADME; conditions: liver microsomes, read-out: CLH; in short: as §4
[30] = Intrinsic clearance in human lung microsome at 0.05 to 4 mM; type: ADME; conditions: microsomes, 4000 µM; in short: as §4
[31] = molecular target: T1, Arylacetamide deacetylase; assay: Inhibition of AADAC in human liver microsome
[32] = Intrinsic clearance in mouse Liver microsome at 0.05 to 1 mM; type: ADME; conditions: liver microsomes, read-out: CLH
[33] = Intrinsic clearance in human jejunum microsome at 0.05 to 1 mM; type: ADME; conditions: jejunum microsomes
[34] = molecular target: T1, Arylacetamide deacetylase; assay: Inhibition of human recombinant AADAC
[35] = Intrinsic clearance in human Liver microsome at 0.05 to 1 mM; type: ADME; conditions: liver microsomes, read-out: CLH

## CC(C)C(=O)Nc1ccc([N+](=O)[O-])c(C(F)(F)F)c1 [FLUTAMIDE]
[1]
  microsomal CLint at up to 750 µM: 1.8 µL/min/mg
[2]
  microsomal CLint at up to 750 µM: 1.2 µL/min/mg
[3]
  microsomal CLint at up to 750 µM: 0.6 µL/min/mg
[4]
  S50: 2.1 mM
[5]
  microsomal CLint at up to 750 µM: 0.1 µL/min/mg
[6]
  Vmax: 0 nmol/min/mg
[7]
  microsomal CLint at up to 750 µM: 0.2 µL/min/mg
[8]
  Vmax: 1.9 nmol/min/mg
[9]
  microsomal CLint at up to 750 µM: 1.4 µL/min/mg
[10]
  microsomal CLint at up to 750 µM: 0.2 µL/min/mg
[11]
  S50: 0.2 mM
[12]
  microsomal CLint at up to 750 µM: 12.9 µL/min/mg
[13]
  microsomal CLint at up to 750 µM: 1.2 µL/min/mg
[14]
  Ki: 14 µM
[15]
  Ki: 0.6 µM
[16]
  microsomal CLint at up to 750 µM: 0.2 µL/min/mg

## CCOc1ccc(NC(C)=O)cc1 [PHENACETIN]
[17]
  microsomal CLint at up to 4000 µM: 0.1 µL/min/mg
[18]
  microsomal CLint at up to 4000 µM: 0.4 µL/min/mg
[19]
  Vmax/Km: 3.5 uL/min/U
[20]
  Vmax/Km: 5.7 uL/min/U
[21]
  microsomal CLint at up to 4000 µM: 0.1 µL/min/mg
[22]
  microsomal CLint at up to 4000 µM: 0.2 µL/min/mg
[23]
  Vmax/Km: 2.2 uL/min/U
[24]
  microsomal CLint at up to 4000 µM: 0.1 µL/min/mg
[25]
  microsomal CLint at up to 4000 µM: 0.1 µL/min/mg
[26]
  CLH: 1.1 µL/min/mg
[27]
  CL: 0.2 µL/min/mg
[28]
  microsomal CLint at up to 4000 µM: 4 µL/min/mg
[29]
  microsomal CLint at up to 4000 µM: 1.3 µL/min/mg
[30]
  CL: 0.4 µL/min/mg

## CO[C@H]1/C=C/O[C@@]2(C)Oc3c(C)c(O)c4c(O)c(c(/C=N/N5CCN(C)CC5)c(O)c4c3C2=O)NC(=O)/C(C)=C\C=C\[C@H](C)[C@H](O)[C@@H](C)[C@@H](O)[C@@H](C)[C@H](OC(C)=O)[C@@H]1C [RIFAMPIN]
[31]
  Ki: 200 µM
[32]
  microsomal CLint at up to 1000 µM: 0.2 µL/min/mg
[33]
  microsomal CLint at up to 1000 µM: 0.7 µL/min/mg
[34]
  Ki: 300 µM
[14]
  Ki: 700 µM
[35]
  microsomal CLint at up to 1000 µM: 0.7 µL/min/mg
